Sampled rows, rich in hits. Any-hit rate of the full collection: about 2.1%.
CRFR2-BP ag: CRF-BP/CRF-R2 complex agonism; 350,000 compounds, 0.46% hits; activation, % at 13.2 µM; HEK293 CRF-R2/CRF-BP, calcium dye fluorescence (FLIPR); percent of saturating CRF peptide response;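 active = activation of at least 50%, plus an integration ratio under a set limit after plate pattern correction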
IMP-1 inhibitor: blocks Pseudomonas aeruginosa IMP-1 metallo-beta-lactamase | 290,000 compounds, 0.45% hits | inhibition, % at 5.6 µM | purified IMP-1, nitrocefin hydrolysis, epi-absorbance fluorescence;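 active = inhibition above the mean plus 3 SD of all compounds in the same screening run, cut at about 4.5% in these data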
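Material – recombinant IMP-1 enzyme, purified · Amount – IMP-1 0.2 nM before substrate addition · Medium – HEPES buffer pH 7.1 with ZnSO4 and Brij 35 · Timing – 25 °C, 15 min preincubation, 25 min reaction · Measured by – plate fluorescence quenching by hydrolysis product, ex 480/em 530 nm · Read-out – percent enzyme inhibition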
CRFBP-R2 block: blocks CRF-induced signaling of the CRF-BP/CRF-R2 complex; AID 588475; 350,000 compounds, 0.59% hits; HEK293 CRF-R2/CRF-BP, CRF-induced calcium fluorescence; inhibition, % at 11.8 µM;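 active = inhibition of the ligand-induced calcium signal above about 50% at the single tested concentration, limit read from the data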
TRPML3 agonist: activates the human TRPML3 channel. 220,000 compounds, 0.29% hits. activation, % at 3 µM. HEK293 TRPML3-YFP, Fluo-8 calcium fluorescence; 100% = the carbachol control signal. AID 1448. Q8TDD5;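 active = activation above its plate's cutoff, the mean activation of the plate's test wells plus 3 SD, cut at about 12% in these data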
Target sequence (Q8TDD5 whole entry, looked up): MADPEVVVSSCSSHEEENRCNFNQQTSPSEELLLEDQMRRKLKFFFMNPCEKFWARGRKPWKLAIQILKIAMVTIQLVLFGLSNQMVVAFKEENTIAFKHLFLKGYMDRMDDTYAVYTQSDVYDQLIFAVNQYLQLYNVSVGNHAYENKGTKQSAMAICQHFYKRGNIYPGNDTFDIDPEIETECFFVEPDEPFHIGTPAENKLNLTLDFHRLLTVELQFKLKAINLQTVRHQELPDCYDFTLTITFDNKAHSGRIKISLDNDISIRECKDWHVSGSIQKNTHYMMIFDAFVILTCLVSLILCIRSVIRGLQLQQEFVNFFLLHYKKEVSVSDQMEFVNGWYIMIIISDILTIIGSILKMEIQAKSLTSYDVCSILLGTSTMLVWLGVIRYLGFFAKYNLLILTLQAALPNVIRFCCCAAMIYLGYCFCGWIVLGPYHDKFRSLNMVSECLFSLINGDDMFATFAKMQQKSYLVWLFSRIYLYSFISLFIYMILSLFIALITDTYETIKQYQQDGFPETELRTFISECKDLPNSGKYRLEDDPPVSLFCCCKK
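Material: HEK293 cells stably carrying human TRPML3-YFP; compound dosing: single dose, 3 µM final nominal compound, 0.3% DMSO final; incubation: 1-h 37 °C dye load, 5-s basal, 120-s post-compound reads; technique: Fluo-8 intracellular calcium fluorescence, excitation 470-495 nm, emission 515-575 nm; read-out basis: percent activation from peak-to-basal fluorescence ratio, scaled between DMSO and carbachol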
TRPN1 ag: zebrafish TRPN1 (NompC) channel agonism; HEK293 zebrafish TRPN1-YFP, Fluo-8 calcium fluorescence; 100% = response to 87 µM carbachol; activation, % at 3 µM; 220,000 compounds, 0.18% hits;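 active = activation above its plate's cutoff, the mean activation of test wells on that plate plus 3 SD, cut at about 19% in these data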
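Material: zebrafish TRPN1-YFP in HEK293 cells. Doses: one dose of 3 µM, 0.3% DMSO. Incubation: dye 1 h 37 °C plus 30 min RT. Measured by: intracellular calcium fluorescence with Fluo-8.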
VIM-2 inh: inhibitors of Pseudomonas aeruginosa VIM-2 metallo-beta-lactamase; inhibition, % at 5.6 µM; AID 1527; 290,000 compounds, 0.89% hits; purified VIM-2, nitrocefin hydrolysis, epi-absorbance fluorescence;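 active = inhibition above the mean of all tested compounds plus 3 SD, cutoff set per screening run, cut at about 7.5% in these data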;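 also: red hydrolysis product quenches plate fluorescence so inhibitors raise well fluorescence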
Large screens that a line does not name were inactive.

O=C(O)c1cc(N/N=C/c2cccc3ccccc23)ccc1Cl	none (no result: TRPML3 agonist, TRPN1 ag)
O=C(CO/N=C/c1ccccc1O)N1CCc2ccccc21	none
Nc1c(C(=O)C2CC2)sc2nc(-c3ccccc3)cc(C(F)(F)F)c12	CRFR2-BP ag 238
CCN(CC)c1ccc(NC(=O)CCS(=O)(=O)c2ccc(Br)cc2)c(C)c1	IMP-1 inhibitor 24 (no result: TRPML3 agonist, TRPN1 ag)
COc1ccc(OC)c(N(CC(=O)N2CCOCC2)S(C)(=O)=O)c1	none (no result: TRPML3 agonist, TRPN1 ag)
COC(=O)C1Sc2[nH]c(=O)sc2C2c3ccccc3OC(=O)C12 (centres undefined)	none
CC1(C)NC(=O)N(CC(=O)OCC(=O)Nc2cccc(S(N)(=O)=O)c2)C1=O	none
O=C(c1ccc(F)cc1)C1CCN(Cc2ccccc2F)CC1	CRFBP-R2 block 58 (no result: IMP-1 inhibitor, TRPML3 agonist, TRPN1 ag, VIM-2 inh)
CC(C)(C)C1CCC(OC(=O)CN2CCCCC2)CC1 (centres undefined)	none
NC(CC(=O)OC1CCCCC1)C(=O)OC1CCCCC1 (centres undefined)	IMP-1 inhibitor 5.4
Cc1ccc(NC(=O)COc2ccccc2C(=O)NCc2ccccc2)cc1	none (no result: IMP-1 inhibitor, TRPML3 agonist, TRPN1 ag, VIM-2 inh)
COc1ccc2c(/C=C/c3cc[n+](C)cc3)c[nH]c2c1	none (no result: TRPML3 agonist, TRPN1 ag)
N#Cc1c(SCC(=O)Nc2nncs2)sc2c(O)cc(=O)[nH]c12	none (no result: TRPML3 agonist, TRPN1 ag)
CCN(c1ccccc1)S(=O)(=O)c1cc(NC(=O)CSc2n[nH]c(=O)[nH]c2=O)ccc1Cl	CRFBP-R2 block 111
CC(OC(=O)c1cc2ccccc2cc1O)C(=O)Nc1ccc(S(N)(=O)=O)cc1 (centres undefined)	none
Cc1cc(/C=C2\SC(=S)NC2=O)c(C)n1C1CC1	VIM-2 inh 7.7
Cc1cc(=O)oc2c(CN3CCCC3)c(O)c(Cl)cc12	none (no result: TRPML3 agonist, TRPN1 ag)
Cc1[nH]c2ccccc2c1/C=N/Nc1ccc([N+](=O)[O-])cc1S(=O)(=O)Nc1ccc(Cl)cc1	CRFR2-BP ag 109
CC(C)Cc1csc(NC(=O)c2ccccc2Cl)c1C(=O)O	none
CC(C)Cc1csc(NC(=O)c2ccc(Cl)cc2)c1C(=O)O	CRFBP-R2 block 95
Cc1nn(C)c(C)c1N1C(=O)c2cccc3c(Br)ccc(c23)C1=O	none
COC(=O)c1ccc(NC(=O)COC(=O)CSc2nc(C)cc(C)n2)cc1	CRFBP-R2 block 52
C[C@@H](CN1C(=O)C(=O)NC[C@@H]1Cc1ccc(O)cc1)NC(=O)Cc1ccccc1	IMP-1 inhibitor 13 (no result: TRPML3 agonist, TRPN1 ag)
N#Cc1cccc2c1-c1ccccc1/C2=N/NC(N)=O	VIM-2 inh 10 (no result: TRPML3 agonist, TRPN1 ag)
COc1ccc(CN(C)Cc2nc3scc(-c4ccccc4)c3c(=O)[nH]2)cc1OC	CRFBP-R2 block 60
CC(=O)c1sc2nc(-c3cccs3)cc(C(F)(F)F)c2c1N	CRFR2-BP ag 113
COc1ccc(/C=N/N(C)C2=NS(=O)(=O)c3ccccc32)cc1	none (no result: TRPML3 agonist, TRPN1 ag)
COc1ccc(-c2cc(C(F)(F)F)c3c(N)c(C(=O)NCCSC)sc3n2)cc1	CRFR2-BP ag 66 (no result: TRPML3 agonist, TRPN1 ag)
COCC1CCN(Cc2nc(-c3ccc4c(c3)OCO4)no2)C1 (centres undefined)	CRFR2-BP ag 203
COc1ccc(C(O)Cn2cc([N+](=O)[O-])nc2C)cc1 (centres undefined)	none
Cc1cccc(C)c1NC(=O)COC(=O)c1ccc2c(c1)OCO2	none
CN(C)C(=S)Nc1cccc(-c2n[nH]c(=S)o2)c1	none
CC12CC3CC(C)(C1)CC(C(=O)NNC(=O)c1ccncc1)(C3)C2	CRFBP-R2 block 66 (no result: TRPML3 agonist, TRPN1 ag)
O=C(CS(=O)(=O)c1cn(CC(=O)N2CCOCC2)c2ccccc12)Nc1ccccc1F	none (no result: TRPML3 agonist, TRPN1 ag)
CCOC(=O)N1CCN(C(=S)NC(=O)c2cncc(Br)c2)CC1	IMP-1 inhibitor 5.4
CC1CCCN(CCCNC(=O)CN2C(=O)CSc3ccc(S(=O)(=O)N4CCOCC4)cc32)C1 (centres undefined)	CRFBP-R2 block 89 (no result: TRPML3 agonist, TRPN1 ag)
CCOC(=O)c1nnn2c1nc(SCC(C)=O)c1ccccc12	none
CN(C)CCNC(=O)c1sc2nc(-c3ccccc3)cc(C(F)(F)F)c2c1N	VIM-2 inh 12 (no result: TRPML3 agonist, TRPN1 ag)
